Experimental data: ChEMBL document CHEMBL1821704, “Diarylheptanoids from Curcuma kwangsiensis and their inhibitory activity on nitric oxide production in lipopolysaccharide-activated macrophages” (Bioorg Med Chem Lett, 2011)

Assays:
RAW264.7 [1] = assay: Inhibition of LPS-induced nitric oxide production in mouse RAW264.7 cells after 24 hrs by Griess reaction based spectrophotometry; type: functional, cell-based; conditions: RAW264.7, 24 h
Summary of the method: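 Cells plated at 1 × 10⁵ cells/well and stimulated with LPS, with or without compound, for 24 h at 37 °C. Nitrite was read at 550 nm against a sodium nitrite standard curve. Triplicate wells; mean SD of three independent experiments.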

RAW264.7 [2] = assay: Cytotoxicity against mouse RAW264.7 cells at 100 uM after 24 hrs by MTT assay; type: cell-based; conditions: raw264.7, 24 h

SMILES | IC50 (RAW264.7 [1]) | Activity (RAW264.7 [2])
CC(=O)O[C@H](CCc1ccc(O)cc1)C[C@H](O)CCc1ccc(O)cc1 | 32 µM | Non-toxic
C[C@]12CCC(=O)C=C1CC[C@@H]1[C@@H]2[C@@H](O)C[C@@]2(C)[C@H]1CC[C@]2(O)C(=O)CO [HYDROCORTISONE] |  | Non-toxic
COc1cc(CCC(=O)C[C@@H](O)CCc2ccc(O)cc2)ccc1O | 37.5 µM | Non-toxic
CC(=O)O[C@H](CCc1ccc(O)c(O)c1)C[C@@H](CCc1ccc(O)c(O)c1)OC(C)=O | 7.98 µM | Toxic
O=C(CCc1ccc(O)cc1)C[C@@H](O)CCc1ccccc1 | 75.7 µM | Non-toxic
COc1cc(CCC(=O)C[C@@H](O)CCc2ccc(O)c(O)c2)ccc1O | 9.37 µM | Toxic
COc1ccc2c(c1)c(CC(=O)O)c(C)n2C(=O)c1ccc(Cl)cc1 [INDOMETHACIN] |  | Non-toxic
COc1cc(CC[C@@H](O)C[C@H](O)CCc2ccc(O)c(O)c2)ccc1O | 25.8 µM | Non-toxic
Oc1ccc(CC[C@@H](O)C[C@H](O)CCc2ccc(O)c(O)c2)cc1 | 11.5 µM | Non-toxic
Oc1ccc(CC[C@@H](O)C[C@@H](O)CCc2ccc(O)cc2)cc1 | > 100 µM | Non-toxic
O=C(CCc1ccc(O)cc1)C[C@@H](O)CCc1ccc(O)c(O)c1 | 82.8 µM | Non-toxic
CC(=O)O[C@@H](CCc1ccc(O)c(O)c1)C[C@@H](O)CCc1ccc(O)cc1 | 9.52 µM | Toxic
CC(=O)O[C@H](CCc1ccc(O)c(O)c1)C[C@H](O)CCc1ccc(O)c(O)c1 | 35.5 µM | Toxic
CC(=O)O[C@H](CCc1ccc(O)cc1)C[C@@H](CCc1ccc(O)c(O)c1)OC(C)=O | 10.7 µM | Non-toxic
CC(=O)O[C@H](CCc1ccc(O)c(O)c1)C[C@H](O)CCc1ccc(O)cc1 | 9.52 µM | Toxic
COc1cc(CC[C@@H](O)C[C@@H](O)CCc2ccc(O)cc2)cc(O)c1O (relative stereo) | 2.41 µM | Toxic
COc1cc(CC[C@@H](O)C[C@@H](O)CCc2ccc(O)cc2)ccc1O (relative stereo) | 2.81 µM | Non-toxic
Oc1ccc(CC[C@H](O)C[C@H](O)CCc2ccc(O)c(O)c2)cc1 (relative stereo) | 3.13 µM | Toxic
Oc1ccc(CC[C@@H](O)C[C@H](O)CCc2ccc(O)cc2)cc1 [(+)-HANNOKINOL] | > 100 µM | Non-toxic
